{
  "source": "ChEMBL document CHEMBL4613249",
  "about": "“Serendipitous Discovery of Leucine and Methionine Depletion Agents during the Search for Polyamine Transport Inhibitors” (J Med Chem, 2020)",
  "key": {"L3.6pl [1]": {"tested_on": "L3.6pl", "assay": "Effect on polyamine level in human L3.6PL cells assessed as decrease in intracellular spermidine level at 1 uM measured after 72 hrs in presence of amine oxidase suppressor aminoguanidine and Ant-44 by LCMS analysis", "assay_type": "functional, cell-based", "outline": "(§1)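 L3.6pl cells dosed with Ant-44 fixed at 2 μM plus increasing compound for 72 h at 37°C. Intracellular polyamines and Ant-44 given as nmol/mg protein, in duplicate, with a parallel untreated control.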"}, "L3.6pl [2]": {"tested_on": "L3.6pl", "assay": "Effect on polyamine level in human L3.6PL cells assessed as spermidine level per mg protein in supernatant at 5 uM measured after 72 hrs in presence of amine oxidase suppressor aminoguanidine by LCMS analysis (reference value: 339 pmol/mg)", "assay_type": "functional"}, "[3]": {"biological_target": "Large neutral amino acids transporter small subunit 1 (Homo sapiens) (UniProt Q01650)", "sequence (Q01650 whole entry)": "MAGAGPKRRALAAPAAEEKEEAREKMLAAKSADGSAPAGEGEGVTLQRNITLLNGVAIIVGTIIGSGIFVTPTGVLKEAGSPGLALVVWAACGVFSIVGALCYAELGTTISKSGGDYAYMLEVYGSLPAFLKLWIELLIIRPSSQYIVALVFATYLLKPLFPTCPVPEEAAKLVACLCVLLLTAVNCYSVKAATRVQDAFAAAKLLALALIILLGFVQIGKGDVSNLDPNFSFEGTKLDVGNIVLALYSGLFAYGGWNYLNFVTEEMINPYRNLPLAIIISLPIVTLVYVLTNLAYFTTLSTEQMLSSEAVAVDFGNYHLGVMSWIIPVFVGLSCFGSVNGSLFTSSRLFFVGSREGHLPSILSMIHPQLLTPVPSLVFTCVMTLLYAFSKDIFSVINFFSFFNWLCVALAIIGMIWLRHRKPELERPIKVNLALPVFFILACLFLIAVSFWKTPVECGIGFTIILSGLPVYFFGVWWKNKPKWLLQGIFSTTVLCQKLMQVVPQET", "assay": "Inhibition of LAT1-mediated amino acid transport in human L3.6PL cells assessed as reduction in intracellular methionine level measured after 72 hrs by LCMS analysis", "assay_type": "cell-based", "outline": "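L3.6pl cells (50,000 cells/mL, 10 mL, 1 mM aminoguanidine) were seeded in poly-lysine-treated 9 cm dishes and incubated overnight at 37°C. They were then dosed with compound at 2, 5 or 7 μM from PBS stocks (2, 5, 7 mM) and incubated 72 h. Runs were done in triplicate, with amino acid levels per mg protein.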"}, "L3.6pl [4]": {"tested_on": "L3.6pl", "assay": "Effect on polyamine level in human L3.6PL cells assessed as decrease in intracellular spermine level at 1 uM measured after 72 hrs in presence of amine oxidase suppressor aminoguanidine and Ant-44 by LCMS analysis", "assay_type": "functional, cell-based", "outline": "as §1"}, "CHO-MG": {"tested_on": "CHO-MG", "assay": "Induction of polyamine efflux in aminoguanidine pretreated CHO-MG cells assessed as reduction in cell viability measured after 72 hrs in presence of spermine by MTS assay", "assay_type": "ADME, cell-based, Cricetulus griseus", "details": "chinese hamster"}, "L3.6pl [5]": {"tested_on": "L3.6pl", "assay": "Effect on polyamine level in human L3.6PL cells assessed as putrescine level per mg protein in supernatant at 5 uM measured after 72 hrs in presence of amine oxidase suppressor aminoguanidine by LCMS analysis (reference value: 977 +/- 522 pmol/mg)", "assay_type": "functional"}, "[6]": {"biological_target": "Large neutral amino acids transporter small subunit 1 (Homo sapiens) (UniProt Q01650)", "assay": "Inhibition of LAT1-mediated [3H]-leucine uptake in human L3.6PL cells at 2 to 7 uM preincubated for 24 hrs at 37 degree C followed by HBBS addition and compound washout and measured after 15 mins by scintillation counter method", "assay_type": "cell-based", "outline": "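L3.6pl cells were preincubated with compound for 24 h at 37°C, then washed and placed in HBSS. ³H-leucine uptake was measured over 15 min at 37°C. Unbound label was removed with three cold buffer washes, and counts were normalized to μg protein.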"}, "[7]": {"biological_target": "Large neutral amino acids transporter small subunit 1 (Homo sapiens) (UniProt Q01650)", "assay": "Inhibition of LAT1-mediated [3H]-leucine uptake in human L3.6PL cells at 2 to 20 uM and 37 degree C measured after 2 mins by scintillation counter method", "assay_type": "cell-based"}, "L3.6pl [8]": {"tested_on": "L3.6pl", "assay": "Potentiation of 2 uM N-(anthracenylmethyl) homospermidine-induced toxicity in human L3.6PL cells assessed as increase in Ant-44-induced reduction in cell growth measured after 72 hrs in presence of amine oxidase suppressor aminoguanidine by MTS assay", "assay_type": "functional, cell-based", "outline": "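L3.6pl cells (500 cells/well) were pretreated 24 h with 250 μM aminoguanidine in PBS, then given Ant-44 (2 μM) with increasing compound for 72 h at 37°C. MTS growth was read, with EC50 relative to the Ant-44-only control.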"}, "CHO-K1": {"tested_on": "CHO-K1", "assay": "Cytotoxicity against CHOK1 cells assessed as reduction in cell viability after 48 hrs by MTS assay", "assay_type": "cell-based", "details": "Cricetulus griseus, CHO-K1, 48 h", "outline": "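Cells in RPMI 1640 with 10% FBS, 1% penicillin/streptomycin, 37°C, 5% CO2, with aminoguanidine (1 mM for CHO K1 and CHO-MG, 250 μM for L3.6pl). Plated overnight at 1000 cells/well (CHO lines) or 500 cells/well (L3.6pl). Compound in PBS added, 48 h exposure. Growth read as MTS formazan absorbance at 490 nm. IC50 is the dose giving 50% relative growth versus untreated control. Run twice in triplicate.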"}},
  "note": "The source made the active and inactive calls. The rule behind the calls is not given here.",
  "data": [
    {"smiles": "CC(C)CCN1CCN([C@@H](CNCc2ccccc2)CC2CCCCC2)C[C@@H]1CC(C)C", "values": [
      {"measurement": "Activity", "setting": "L3.6pl [1]", "result": "Active"},
      {"measurement": "Activity", "setting": "L3.6pl [2]", "result": 167, "unit": "pmol/mg"},
      {"measurement": "inhibition", "setting": "[3]", "result": "Dose-dependent effect"},
      {"measurement": "Activity", "setting": "L3.6pl [4]", "result": "Active"},
      {"measurement": "Activity", "setting": "CHO-MG", "result": "Active"},
      {"measurement": "Activity", "setting": "L3.6pl [5]", "result": 2224, "unit": "pmol/mg"},
      {"measurement": "inhibition", "setting": "[6]", "result": "inactive"},
      {"measurement": "inhibition", "setting": "[7]", "result": "inactive"},
      {"measurement": "EC50", "setting": "L3.6pl [8]", "result": 0.29, "unit": "µM"},
      {"measurement": "IC50", "setting": "CHO-K1", "result": 8, "unit": "µM"}
    ]}
  ]
}
